Bioassay records (PubChem)
Only some compounds are listed: those with a hit (about 2.8% of all), similar ones and a draw of the others.
Rtt109 HAT inh – C. albicans Rtt109 histone acetyltransferase inhibition | Q5AAJ8 | purified Rtt109/Vps75, ThioGlo CoA-SH fluorescence, 4 h | inhibition, % at 34.9 µM | actives 0.16% (n = 330,000) | AID 540336;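 active = inhibition of at least 50% in every replicate; inconclusive = best replicate reaches 50% inhibition but some replicates fall short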
JMJD2C inh – blocks human GASC-1 demethylase activity | Q9H3R0 | GST-JMJD2C(1-420) H3K9me3 demethylation, DELFIA europium | inhibition, % at 2.35 µM | actives 0.069% (n = 330,000) | AID 2099;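 active = more than half of a compound's replicate wells show inhibition beyond 50%, single wells judged on their own value; inconclusive = some, but no more than half, of replicates pass 50% inhibition; inactive = no replicate passes 50% inhibition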;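 note: signal counts dimethyl H3K9 product captured on neutravidin plate; 0% = median of DMSO wells and 100% = 0.3 times that DMSO median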
Target sequence (Q9H3R0 1-420 limits assumed): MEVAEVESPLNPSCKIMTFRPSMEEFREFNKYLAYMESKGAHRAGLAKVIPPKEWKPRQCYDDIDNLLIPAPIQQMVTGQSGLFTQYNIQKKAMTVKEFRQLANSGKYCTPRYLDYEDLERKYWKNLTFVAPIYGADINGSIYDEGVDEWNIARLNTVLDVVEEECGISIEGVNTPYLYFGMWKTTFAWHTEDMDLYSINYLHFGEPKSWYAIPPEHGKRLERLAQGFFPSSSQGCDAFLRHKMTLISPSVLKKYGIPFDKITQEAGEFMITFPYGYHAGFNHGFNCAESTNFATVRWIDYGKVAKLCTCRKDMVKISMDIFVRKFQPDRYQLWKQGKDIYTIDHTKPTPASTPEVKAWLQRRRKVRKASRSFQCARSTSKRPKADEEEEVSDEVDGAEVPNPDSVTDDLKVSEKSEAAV
T cell modulator – T cell immune modulators affecting CD8 T cell-vesicle binding | AID 2052 | response (vesicle binding), % at 7 µM | actives 0.068% (n = 330,000) | 2C CD8+ T cell-vesicle binding, flow cytometry; stronger effect = lower value;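 active = response, share of CD8 T cells binding vesicles, and their 90th percentile fluorescence all below set limits, cut at about 80% in these data, passing the limit was not always enough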;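 note: values below 100% mean blocked vesicle binding to the CD8+ T cells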
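Incubation: binding step 1.5 h, 37 °C, antibody labelling 20 min, ice; system: murine 2C transgenic CD8+ T lymphocytes; technique: cytometric PE anti-B7-1 and Alexa647 anti-CD8 signals after 1% paraformaldehyde fixation; also added: QL9-charged Drosophila Ld/ICAM-1/B7-1 vesicles; control set: naked versus QL9-loaded vesicles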
NR3A LBD binder – modulates the human NR3A ligand-binding domain; NR3A LBD differential scanning fluorimetry, Tm shift; 0% = protein alone, 100% = glycine-bound protein; Tm shift relative to glycine control, % at 25 µM; actives 2.5% (n = 340,000); AID 1259313;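 active = melting temperature shift of at least 10% of the positive control shift, at one fixed dose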
Starred values were filed as active, the others as inactive; ? = inconclusive; · = no result given.

SMILES	Rtt109 HAT inh	JMJD2C inh	T cell modulator	NR3A LBD binder
Cc1cccc(N2CCN(C(=O)CCC(=O)N3CC(C)Oc4ccccc43)CC2)c1C (stereo not given)	-1	-8	335	-2
O=C(COc1ccccc1Cl)NCCNC(=O)c1ccco1	-3	14	156	0
Cc1cc(O)c(C(C)C)cc1C1(c2cc(C(C)C)c(O)cc2C)OC(=O)c2ccccc21	20	-11	385	11*
COc1cccc(/C(O)=C/c2nc3ccc(C(=O)NCCc4cccc(C)c4)cc3[nH]c2=O)c1	-3	1	468	-3
COc1ccc(OC)c(/C=C2\SC(=S)N(Cc3cccnc3)C2=O)c1	0	39	516	-5
CCN(CC)c1ccc(/C=N/NC(=O)c2cccc(S(=O)(=O)Nc3ccccc3OC)c2)cc1	-13	-2	202	1
CCOc1ccc(-c2c(C(=O)N/N=C/c3ccc(C)o3)nnn2-c2nonc2N)cc1	1	-1	300	-4
COc1ccc(NC(=O)CN(C)C(=O)CN2C(=O)C3CCCCC3C2=O)cc1 (stereo not given)	-19	-1	618	2
COc1cc2c(cc1OC)CN(c1ncccc1[N+](=O)[O-])CC2	·	1	215	9
O=C(Cc1ccc(Cl)cc1Cl)Nc1cccc(S(=O)(=O)Nc2ccccc2F)c1	9	-2	591	26*
O=C(/C=C/c1ccccc1)c1c[nH]c2ccccc12	?	-9	336	25*
CCc1cc(-c2n[nH]c(C)c2-c2ccccc2Cl)c(O)cc1OC	1	-17	167	13*
O=C(NNC(=O)C1CCN(S(=O)(=O)c2ccccc2)CC1)c1ccccc1O	9	94*	293	1
Cc1nnsc1C(=O)Nc1ccc(Cl)cc1	-8	1	287	0
COc1ccccc1C(CNC(=O)CNC(=O)c1cccc(Cl)c1)N1CCCC1 (stereo not given)	-4	·	·	1
Cc1ccc(NC(=O)COC(=O)C2CCN(c3ccc(C(F)(F)F)cn3)CC2)cc1C	2	1	320	12*
Nc1cccc(-c2nc3cc(S(=O)(=O)c4ccc5oc(-c6cccc(N)c6)nc5c4)ccc3o2)c1	1	5	475	24*
CCOc1ccc(NC(=O)Nc2ccc(NC(C)=O)cc2)cc1	1	-13	328	22*
O=C(Nc1ccc(Cl)cc1)Nc1ccc(N2CCOCC2)cc1	·	3	423	11*
COc1ccccc1NS(=O)(=O)c1cccc(NC(=O)c2nc3nc(C)cc(C)n3n2)c1	-5	-1	332	-1
CCOc1cc(/C=C2\SC(=S)N(Nc3ccccc3)C2=O)ccc1O	-8	-1	161	5
Cc1cc(Br)ccc1NC(=O)CN1C(=O)C2CC=CCC2C1=O (stereo not given)	8	-13	732	2
N#Cc1ccccc1NC(=O)c1ccccc1OCC(=O)Nc1ccc2c(c1)oc1ccccc12	4	-5	582	23*
O=C1OCCN1C(=O)[C@H]1[C@H](c2ccc(Cl)cc2)C(c2cccc(Cl)c2)=NN1c1ccccc1	-6	-8	·	17*
O=C(Nc1ccncc1)Nc1cccc(Cl)c1	-10	-15	0	14*
SMILES	Rtt109 HAT inh	JMJD2C inh	T cell modulator	NR3A LBD binder
CCCCNC(=O)c1onc(CSc2ccc(F)cc2)c1C(=O)O	-9	8	210	-3
O=C(Nc1cccc(NC(=O)c2ccc([N+](=O)[O-])o2)c1)c1ccco1	22	-6	381	1
Cc1nc(Nc2ccc(Cl)c(Cl)c2)sc1C(=O)Nc1ccccc1	-1	-14	415	32*
CSS(=O)(=O)c1cccc2cccnc12	132*	6	537	1
COc1ccc(NS(=O)(=O)c2cc(NS(=O)(=O)c3cccs3)ccc2C)cc1	5	·	·	-3
Cc1cccc(C(=O)Nc2cccc(C(=O)N/N=C/c3ccncc3)c2)c1	1	8	259	0
Cc1cccc2cc3c(N)c(C(=O)N4CCc5ccccc54)sc3nc12	·	-11	183	8
COc1ccccc1N(C)S(=O)(=O)c1ccc(C(=O)Nc2cccc(S(=O)(=O)N3CCOCC3)c2)cc1	13	·	·	0
N#CC1CC(c2ccc([N+](=O)[O-])cc2)=NN1c1ccc([N+](=O)[O-])cc1 (stereo not given)	-17	-4	234	20*
CCOc1cccc2sc(Nc3nc4ccc(NC(C)=O)cc4s3)nc12	-6	-3	373	26*
